Experimental data as given in ChEMBL document CHEMBL1141516, “2-Aminotetralones: novel inhibitors of MurA and MurZ” (Bioorg Med Chem Lett, 2008).
In brackets after ≈: the same amount, converted by molar mass. Activity calls are given as the source filed them. No cut-off for these calls is given here.

Assays:
[1] = Antibacterial activity against Escherichia coli JM109; format: functional
[2] = Antibacterial activity against Staphylococcus aureus SH1000; format: functional
[3] = Inhibition of Escherichia coli MurA
Method in brief: (§1)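 Poly(His)-tagged MurA from E. coli BL21 Star (DE3) (0.1 mM IPTG, 18 °C, 24 h), purified by Co2+ affinity and gel filtration. At 25 °C, a 2-fold inhibitor series went to 33.3 µg/mL enzyme preincubated 10 min in 50 mM Tris-HCl pH 7.8 with UDP-GlcNAc. PEP started a 30 min reaction. Phosphate was read by malachite green-molybdate at A660 against standards. Means of four experiments ± SD.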

[4] = Inhibition of Staphylococcus aureus MurZ
Method in brief: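 Poly(His)-tagged MurZ was expressed in E. coli BL21 Star (DE3) by autoinduction and purified by Co2+ affinity and gel filtration. At 25 °C, a 2-fold inhibitor series was added to enzyme preincubated 10 min in 50 mM Tris-HCl pH 7.8 with UDP-GlcNAc. PEP started a 30 min reaction. Released phosphate was read by malachite green-molybdate at A660 against phosphate standards. Means of three experiments ± SD.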

[5] = Inhibition of Staphylococcus aureus MurA; method in brief: as §1
[6] = Inhibition of chymotrypsin
[7] = system: UDP-N-acetylglucosamine 1-carboxyvinyltransferase (Escherichia coli K-12), P0A749 [C115D]; experiment: Inhibition of Escherichia coli MurA C115D mutant
Method in brief: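 Purified E. coli MurA C115D mutant protein was tested with inhibitor at up to 120 µM.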

[8] = Inhibition of MDH

Sequence of UDP-N-acetylglucosamine 1-carboxyvinyltransferase (Escherichia coli K-12), P0A749 [C115D] (P0A749 whole entry C115D): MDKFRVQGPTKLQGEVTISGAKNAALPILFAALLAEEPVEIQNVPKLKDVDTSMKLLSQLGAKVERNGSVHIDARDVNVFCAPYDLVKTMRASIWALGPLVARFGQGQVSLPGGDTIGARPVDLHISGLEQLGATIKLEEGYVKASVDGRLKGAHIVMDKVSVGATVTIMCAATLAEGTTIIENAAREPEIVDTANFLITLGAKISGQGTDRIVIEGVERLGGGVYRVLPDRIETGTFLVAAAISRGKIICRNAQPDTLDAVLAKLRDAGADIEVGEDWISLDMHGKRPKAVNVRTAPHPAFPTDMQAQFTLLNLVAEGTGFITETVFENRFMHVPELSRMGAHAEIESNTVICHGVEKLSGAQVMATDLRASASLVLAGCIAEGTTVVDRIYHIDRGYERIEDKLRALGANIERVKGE

Row | MIC [1] [µg/mL] | MIC [2] [µg/mL] | IC50 [3] [µM] | IC50 [4] [µM] | IC50 [5] [µM] | Activity [6] | Activity [7] | Activity [8] | Compound
1 | 8 (≈ 57.9 µM) | 16 (≈ 116 µM) | 0.46 | 1.37 | 1.36 |  |  |  | C[C@@H]1O[C@@H]1P(=O)(O)O [FOSFOMYCIN]
2 | 128 | 64 | 8.53 | 22.9 | 12 | inactive | inactive | inactive | CN1CCN(C2CCc3ccccc3C2=O)CC1.Cl.Cl (stereo not given)
3 | 128 | 8 | 22.5 | 16.1 | 12.5 | inactive |  | inactive | Cl.Cl.O=C1c2ccccc2CCC1N1CCN(CCO)CC1 (stereo not given)
4 | > 256 | > 256 | > 120 | > 120 | > 120 |  |  |  | O=C1c2ccccc2CCC1C1CCCCC1 (stereo not given)
5 | > 256 | > 256 | > 120 | > 120 | > 120 |  |  |  | Cl.Cl.OCCN1CCN(C2CCc3ccccc3C2)CC1 (stereo not given)
6 | 256 | 128 | 3.13 | 18.8 | 17.4 | inactive | inactive | inactive | COc1cc2c(cc1OC)C(=O)C(N1CCN(CCO)CC1)CC2.Cl.Cl (stereo not given)
7 | > 256 | 64 (≈ 168 µM) | 22.6 | 28.9 | 29 | inactive |  | inactive | COc1cc2c(cc1OC)C(=O)C(N1CCN(Cc3ccccc3)CC1)CC2 (stereo not given)
8 | > 256 | > 256 | > 120 | > 120 | > 120 |  |  |  | Cl.Cl.OCCN1CCN([C@@H]2CCc3ccccc3[C@H]2O)CC1
